Where a SMILES comes first, the peptide text is derived from it. [ ]: non-standard residue; d: D form. d2Nal = N[C@H](Cc1ccc2ccccc2c1)C(=O)O; d(hPhe) = N[C@H](CCc1ccccc1)C(=O)O; Aib = CC(C)(N)C(=O)O
organism: Rattus norvegicus; experiment: Effective concentration for ability to release growth hormone from rat pituitary cells; type: functional, cell-based; conditions: Pituitary gland cell
How it was run: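 Rat anterior pituitaries were digested with 0.2% collagenase, 0.2% hyaluronidase and 200 U/mL DNase I. Cells were plated at 1.0 × 10⁵ cells/mL in DMEM with 7.5% horse serum and 5.0% fetal calf serum and cultured 3 days. After washes in medium with 20 mM HEPES pH 7.4, cells were exposed to compound for 15 min at 37 °C. Released GH was measured by RIA. EC50 was referenced to the maximal GH level from 10^-8 M KP-102.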

Going from `NCC(O)CNC(=O)[C@@H](Cc1ccc2ccccc2c1)NC(=O)CCCN1C(=O)CCSc2ccccc21` (some centres undefined) to `NCCNC(=O)[C@@H](Cc1ccc2ccccc2c1)NC(=O)CCN1C(=O)CCS(=O)(=O)c2ccccc21`, the EC50 rises from 1 nM to 10 nM (10-fold).

Going from `NCCNC(=O)[C@@H](Cc1ccc2ccccc2c1)NC(=O)CN1C(=O)CCS(=O)(=O)c2ccccc21` to `NCCNC(=O)[C@@H](Cc1ccccc1)NC(=O)CN1C(=O)CCS(=O)(=O)c2ccccc21`, the EC50 rises from 100 nM to 1000 nM (10-fold).

First: C[C@H](NC(=O)[C@@H](Cc1ccc2ccccc2c1)NC(=O)[C@@H](C)N)C(=O)N[C@@H](Cc1c[nH]c2ccccc12)C(=O)N[C@H](Cc1ccccc1)C(=O)N[C@@H](CCCCN)C(N)=O [PRALMORELIN] (H-[dA][d2Nal]AW[dF]K-NH2)
Second: C[C@H](NC(=O)[C@@H](Cc1ccc2ccccc2c1)NC(=O)[C@@H](C)N)C(=O)N[C@@H](Cc1c[nH]c2ccccc12)C(=O)N[C@H](Cc1ccccc1)C(=O)N[C@@H](CCCCN)C(=O)O (H-[dA][d2Nal]AW[dF]K-OH)
The EC50 of the first is 5-fold lower: 0.2 nM for the first, 1 nM for the second. The first is the more potent here.

Going from `C[C@H](NC(=O)[C@@H](Cc1ccccc1)NC(=O)[C@@H](C)N)C(=O)N[C@@H](Cc1ccccc1)C(=O)N[C@H](Cc1ccccc1)C(=O)N[C@@H](CCCCN)C(N)=O` (H-[dA][dF]AF[dF]K-NH2) to `C[C@H](NC(=O)[C@@H](Cc1c[nH]c2ccccc12)NC(=O)[C@@H](N)Cc1c[nH]cn1)C(=O)N[C@@H](Cc1c[nH]c2ccccc12)C(=O)N[C@H](Cc1ccccc1)C(=O)N[C@H](CCCCN)C(N)=O`, the EC50 rises from 10 nM to 100 nM (10-fold). The first is the more potent here.

Going from `O=C(N[C@H](Cc1ccc2ccccc2c1)C(=O)N[C@@H](CO)Cc1ccc2ccccc2c1)C1CCNCC1` to `NC(=O)CN(CCc1ccccc1)C(=O)[C@@H](Cc1ccc2ccccc2c1)NC(=O)[C@@H](Cc1ccc2ccccc2c1)NC(=O)C1CCNCC1`, the EC50 falls from 1.8 nM to 0.1 nM (18-fold). The second is the more potent here.

Going from `C[C@H](NC(=O)[C@@H](Cc1ccc2ccccc2c1)NC(=O)[C@@H](C)N)C(=O)N[C@@H](Cc1c[nH]c2ccccc12)C(=O)N[C@H](Cc1ccccc1)C(=O)O` to `CC(C)[C@H](NC(=O)[C@@H](Cc1c[nH]c2ccccc12)NC(=O)[C@@H](N)Cc1c[nH]cn1)C(=O)N[C@@H](Cc1c[nH]c2ccccc12)C(=O)N[C@H](Cc1ccccc1)C(=O)N[C@@H](CCCCN)C(N)=O` (H-H[dW]VW[dF]K-NH2), the EC50 rises from 10 nM to over 1000 nM.

Compared with `NCCNC(=O)[C@H](Cc1ccccc1)NC(=O)CN1C(=O)CCSc2ccccc21`, `CCOC(=O)[C@@H](CCc1ccccc1)NC(=O)[C@@H](Cc1c[nH]c2ccccc12)NC(=O)C(C)(C)N` (H-[Aib]-[dW]-[d(hPhe)]-OEt) is 330-fold lower in EC50: 1000 nM for the first, 3 nM for the second.
